Compound activity as filed in PubChem BioAssay.
MC4R barr agon: agonists of human melanocortin 4 receptor (MC4R) beta-arrestin; P32245; U2OS MC4R beta-arrestin complementation, luminescence; percent of melanotan II response, DMSO zero; activation, % at 8.9 µM; 360,000 tested, 0.98% active;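 active means activation above a per-plate cutoff, the mean activation of sample wells on that plate plus 3 SD, cut at about 8% in these data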
MC4R antag cAMP: antagonists of human melanocortin 4 receptor (MC4R); P32245; MC4R-expressing cells, MTII-stimulated cAMP, LANCE TR-FRET; inhibition, % at 6.5 µM; 360,000 tested, 0.48% active; AID 540295;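 active means inhibition above its plate's cutoff, the mean of tested wells on that plate plus 3 SD, cut at about 29% in these data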;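 further: 0% = Melanotan II alone and 100% = Melanotan II plus saturating MCL0020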
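Test system: U2OS cells stably expressing human melanocortin 4 receptor (MC4R); also added: Melanotan II challenge; compound: 6.5 µM single dose; timing: 30-min compound preincubation, 1-h Melanotan II challenge, 1-h detection, room temperature; signal: Eu-cAMP/anti-cAMP TR-FRET, emission 671 nm; repeats: one well per compound, no replicates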
NR1D1 modulator: modulates human Rev-erb alpha binding to DNA; Rev-erbα–FITC-DNA binding, fluorescence polarization, 90 min; activity, % at 10 µM; P20393; AID 1259318; 370,000 tested, 0.79% active;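 active means activity above about 14%, limit read from the data; passing the limit was not always enough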;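 further: 0% = DMSO wells with 35 nM protein and 100% = DMSO wells with 750 nM protein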
Target sequence (P20393 whole entry, looked up): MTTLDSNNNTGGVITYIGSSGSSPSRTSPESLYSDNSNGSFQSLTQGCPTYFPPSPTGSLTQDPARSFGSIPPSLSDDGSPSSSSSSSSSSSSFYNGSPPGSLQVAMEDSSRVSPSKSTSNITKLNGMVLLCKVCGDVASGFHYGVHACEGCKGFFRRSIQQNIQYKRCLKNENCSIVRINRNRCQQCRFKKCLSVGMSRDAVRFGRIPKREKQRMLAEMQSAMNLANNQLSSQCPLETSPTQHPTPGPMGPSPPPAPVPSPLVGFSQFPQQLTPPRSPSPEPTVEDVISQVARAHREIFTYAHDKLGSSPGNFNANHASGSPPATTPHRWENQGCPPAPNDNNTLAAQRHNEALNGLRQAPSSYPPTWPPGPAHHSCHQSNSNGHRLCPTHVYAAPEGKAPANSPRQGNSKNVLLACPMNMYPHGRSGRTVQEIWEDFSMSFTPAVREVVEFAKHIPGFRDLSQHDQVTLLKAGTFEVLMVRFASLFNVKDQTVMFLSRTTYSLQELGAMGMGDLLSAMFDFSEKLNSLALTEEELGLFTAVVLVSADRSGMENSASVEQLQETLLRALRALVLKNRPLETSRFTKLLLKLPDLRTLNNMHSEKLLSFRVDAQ
NR2E3 ag-1: NR2E3 (human) agonism; GST-NR2E3/biotin-RetCOR TR-FRET, 1536-well; inhibition of corepressor binding, % at 4.78 µM; 320,000 tested, 0.12% active; AID 2300;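 active means percent inhibition above the cutoff of mean plus 3 SD of all tested compounds, set per screening campaign, cut at about 20% in these data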;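 further: 0% = DMSO wells and 100% = biotin wells as full block of FRET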
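Material: NR2E3–RetCOR corepressor complex / Incubation: Compound–protein incubation for 5 h at 4 °C / Dosing: compound at 4.8 µM, single dose / Detection: time-resolved FRET / Benchmarks: high control biotin, low control 0.6% DMSO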
PG9 Ab binder: binds the HIV-1 gp120 antibody PG9; TR-FRET gp120-PG9 antibody binding; 360,000 tested, 0.43% active; inhibition, % at 6.7 µM; in the data active means inhibition above about 8.5%
NR2E3 ag-2: activates human NR2E3 receptor; Q9Y5X4; inhibition of corepressor binding, % at 3.98 µM; CHO-S Gal4-NCOR/VP16-NR2E3 two-hybrid, luciferase; 360,000 tested, 0.35% active;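 active means inhibition above the mean of all tested compounds plus 3 SD, cut at about 70% in these data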;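 further: 0% = DMSO with NR2E3 transfected cells and 100% = cells lacking NR2E3 construct; higher means lower luciferase signal from less NR2E3 corepressor binding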
Starred values were filed as active, the others as inactive. Hits are enriched below; roughly 2.7% of the tested compounds scored in any of these assays.

Screening COc1ccc(/C=N/NC(=O)COc2ccc(Cl)cc2Cl)cc1Cn1nc(C)cc1C returned MC4R barr agon 18*, MC4R antag cAMP -3, NR1D1 modulator -5, NR2E3 ag-1 1, PG9 Ab binder -3 and NR2E3 ag-2 24.
`CC1(C)CC(=O)C2=C(C1)OC(N)=C([N+](=O)[O-])C2c1ccc(F)cc1` (centres undefined) gave MC4R barr agon -1, MC4R antag cAMP 12, NR1D1 modulator 3, NR2E3 ag-1 -1, PG9 Ab binder 1 and NR2E3 ag-2 -9.
COc1ccc(C(C)NCCC(c2ccc(OC(C)C)cc2)c2ccccc2OC)cc1 (centres undefined) was read as MC4R barr agon 20*, MC4R antag cAMP 0, NR1D1 modulator -1, PG9 Ab binder -2 and NR2E3 ag-2 -1.
Screening CCc1cccc(NS(=O)(=O)c2ccc(-n3cccn3)cc2)c1 returned MC4R barr agon 8.3*, MC4R antag cAMP 11, NR1D1 modulator -2, NR2E3 ag-1 0, PG9 Ab binder 0 and NR2E3 ag-2 25.
CS(=O)(=O)c1nc(-c2ccccc2)cc(-c2ccccc2)c1C#N was read as MC4R barr agon -2, MC4R antag cAMP 30*, NR2E3 ag-1 3 and NR2E3 ag-2 -23.
COc1cc(NC(=O)c2cc3ccccc3cc2O)c(OC)cc1Cl was read as MC4R barr agon 5, MC4R antag cAMP 19, NR1D1 modulator -3, NR2E3 ag-1 -1, PG9 Ab binder 1 and NR2E3 ag-2 -55.
`Cc1onc(-c2ccccc2Cl)c1C(=O)OCC(=O)Nc1ccc2c(c1)OCO2` gave MC4R barr agon -1, MC4R antag cAMP 2, NR1D1 modulator 9, NR2E3 ag-1 1, PG9 Ab binder 1 and NR2E3 ag-2 -4.
`Cc1cc2cc3c(cc2nc1SCC(=O)O)CCC3` gave MC4R barr agon 1, MC4R antag cAMP 10, NR1D1 modulator -4, NR2E3 ag-1 13, PG9 Ab binder 7 and NR2E3 ag-2 21.
Screening COc1ccc(C(=O)Oc2ccc3oc(=O)sc3c2)cc1 returned MC4R barr agon 13*, MC4R antag cAMP -5, NR1D1 modulator 3, NR2E3 ag-1 -1, PG9 Ab binder 0 and NR2E3 ag-2 -68.
For COC(=O)c1cc(S(=O)(=O)N2CCN(c3cccc(Cl)c3)CC2)c[nH]1 the results were MC4R barr agon 9.1*, MC4R antag cAMP -3, NR2E3 ag-1 3 and NR2E3 ag-2 22.
Cc1cccc(OCc2n(CC(=O)OC3CC(C)CCC3C(C)C)c3ccccc3[n+]2C)c1 (centres undefined) was read as MC4R barr agon 23*, MC4R antag cAMP -3, NR2E3 ag-1 2 and NR2E3 ag-2 -19.
For Cc1ccc(NC(=O)c2cc([N+](=O)[O-])ccc2N2CCOCC2)cc1C the results were MC4R barr agon -2, MC4R antag cAMP 7, NR1D1 modulator 2, NR2E3 ag-1 1, PG9 Ab binder -1 and NR2E3 ag-2 -35.
CCOC(=O)N1CCc2c(sc3c2C(=O)NC(c2ccccc2)N3)C1 (centres undefined) was read as MC4R barr agon 9.0*, MC4R antag cAMP 11, NR2E3 ag-1 -2 and NR2E3 ag-2 -37.
`Cc1cc(/C=C2/SC(=S)N(c3ccc([N+](=O)[O-])cc3)C2=O)c(C)n1-c1cccnc1` gave MC4R barr agon -3, MC4R antag cAMP 6, NR1D1 modulator -4, NR2E3 ag-1 5, PG9 Ab binder -6 and NR2E3 ag-2 2.
For C[C@H]1[C@H](C)CC[C@]2(C(=O)O)CC[C@]3(C)C(=CC[C@@H]4[C@@]5(C)C[C@@H](O)[C@H](O)C(C)(C)[C@@H]5CC[C@]43C)[C@H]12 the results were MC4R barr agon 1, MC4R antag cAMP 2, NR2E3 ag-1 3 and NR2E3 ag-2 94*.
COC(=O)[C@@H]1Cc2c([nH]c3ccccc23)C(C)(C)N1C(=O)CCl was read as MC4R barr agon 13*, MC4R antag cAMP 5, NR1D1 modulator -10, PG9 Ab binder -2 and NR2E3 ag-2 -11.
For Cc1nc(-c2ccccc2)[nH]c(=O)c1Oc1ccc(Cl)cc1Cl the results were MC4R barr agon 2, MC4R antag cAMP 10, NR1D1 modulator -7, NR2E3 ag-1 3, PG9 Ab binder 3 and NR2E3 ag-2 -16.
COc1ccc(S(=O)(=O)N2CCCCCC2)cc1NC(=O)c1ccccc1 was read as MC4R barr agon -1, MC4R antag cAMP 3, NR1D1 modulator 1, NR2E3 ag-1 -2, PG9 Ab binder 0 and NR2E3 ag-2 -7.
For Cc1ccc2cc(COC(=O)c3cccc([N+](=O)[O-])c3)c(=O)[nH]c2c1 the results were MC4R barr agon 0, MC4R antag cAMP -3, NR1D1 modulator 6, NR2E3 ag-1 2, PG9 Ab binder -3 and NR2E3 ag-2 -11.
COc1cccc2c(=O)n(CC(=O)N3CCc4ccccc43)ccc12 was read as MC4R barr agon 2, MC4R antag cAMP 14, NR1D1 modulator 6, NR2E3 ag-1 2, PG9 Ab binder -2 and NR2E3 ag-2 -8.
Cc1cc(C)c(S(=O)(=O)NCCc2ccccc2)c(C)c1 was read as MC4R barr agon 8.4*, MC4R antag cAMP -8, NR1D1 modulator -2, NR2E3 ag-1 0, PG9 Ab binder -1 and NR2E3 ag-2 17.
`Brc1ccccc1/C=N/Nc1ccccn1` gave MC4R barr agon 9.4*, MC4R antag cAMP -5, NR1D1 modulator 1, NR2E3 ag-1 0, PG9 Ab binder -2 and NR2E3 ag-2 -68.
Screening COc1ccc(NS(=O)(=O)c2cccc(NC(=O)c3ccc(S(=O)(=O)N4CCCCCC4)cc3)c2)cc1 returned MC4R barr agon -2, MC4R antag cAMP 7, NR2E3 ag-1 2 and NR2E3 ag-2 83*.
`Cc1ccc(Nc2ncnc(-n3cccc3)n2)cc1Cl` gave MC4R barr agon 2, MC4R antag cAMP -6, NR1D1 modulator -1, NR2E3 ag-1 3, PG9 Ab binder 1 and NR2E3 ag-2 -35.
Cc1ccccc1S(=O)(=O)N1C(c2ccc(Cl)cc2)CC=C(C(=O)O)C1c1cccc(Cl)c1 (centres undefined) was read as NR1D1 modulator 3 and PG9 Ab binder 0.
`CCOC(=O)c1ccc(N2C(=O)C3CCOc4ccccc4C32)cc1` (centres undefined) gave MC4R barr agon 1, MC4R antag cAMP -7, NR1D1 modulator -8, NR2E3 ag-1 -4, PG9 Ab binder -4 and NR2E3 ag-2 0.
`Cc1ccc(Nc2nc(NCc3cccs3)nc3ccsc23)c(C)c1` gave MC4R barr agon 1, MC4R antag cAMP -14, NR1D1 modulator 10, PG9 Ab binder -2 and NR2E3 ag-2 35.
